Laboratory results reported in ChEMBL document CHEMBL1759986, “Selective α-glucosidase substrates and inhibitors containing short aromatic peptidyl moieties” (Bioorg Med Chem Lett, 2011).
The source made the active and inactive calls. The calls are words filed in the database; no cut-off is given here.

T1: Pancreatic alpha-amylase (Sus scrofa) (UniProt P00690)
T1 sequence (whole entry): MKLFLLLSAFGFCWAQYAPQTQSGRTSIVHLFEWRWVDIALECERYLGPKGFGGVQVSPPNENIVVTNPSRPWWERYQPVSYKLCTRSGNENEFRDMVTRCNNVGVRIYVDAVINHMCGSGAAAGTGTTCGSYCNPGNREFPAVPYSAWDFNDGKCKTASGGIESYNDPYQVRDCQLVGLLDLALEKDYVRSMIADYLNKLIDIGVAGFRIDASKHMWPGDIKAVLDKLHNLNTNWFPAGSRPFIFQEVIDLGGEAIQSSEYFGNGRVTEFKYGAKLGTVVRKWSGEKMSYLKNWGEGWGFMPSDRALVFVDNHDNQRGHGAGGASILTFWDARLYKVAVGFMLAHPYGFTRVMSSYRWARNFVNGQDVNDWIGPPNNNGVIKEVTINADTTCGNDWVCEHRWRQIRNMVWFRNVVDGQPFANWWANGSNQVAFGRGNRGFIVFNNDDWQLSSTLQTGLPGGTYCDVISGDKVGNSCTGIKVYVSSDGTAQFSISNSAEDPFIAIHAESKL

T2: Alpha-glucosidase (Geobacillus stearothermophilus, UniProt P94451)
T2 sequence (P94451 whole entry): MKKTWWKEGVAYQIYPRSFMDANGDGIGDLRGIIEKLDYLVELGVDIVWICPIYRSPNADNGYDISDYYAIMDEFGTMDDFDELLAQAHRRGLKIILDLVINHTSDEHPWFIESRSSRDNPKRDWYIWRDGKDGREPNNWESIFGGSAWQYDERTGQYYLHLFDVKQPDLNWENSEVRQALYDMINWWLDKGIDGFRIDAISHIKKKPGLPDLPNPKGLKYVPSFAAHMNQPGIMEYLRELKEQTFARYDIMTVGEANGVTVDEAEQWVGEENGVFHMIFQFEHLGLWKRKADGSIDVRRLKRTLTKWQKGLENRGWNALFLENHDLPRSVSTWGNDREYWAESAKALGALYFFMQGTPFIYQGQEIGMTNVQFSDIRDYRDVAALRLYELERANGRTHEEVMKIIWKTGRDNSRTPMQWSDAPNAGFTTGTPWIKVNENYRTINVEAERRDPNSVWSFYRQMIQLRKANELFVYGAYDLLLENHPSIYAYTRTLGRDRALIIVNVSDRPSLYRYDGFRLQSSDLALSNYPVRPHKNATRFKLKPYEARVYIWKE

B1: Alpha-glucosidase (Geobacillus stearothermophilus), P94451 (protein)
chain: T2 sequence (P94451 whole entry)

Assays:
[1] = biological target: T1, Pancreatic alpha-amylase (Sus scrofa); experiment: Inhibition of pig alpha-amylase assessed as formation of p-nitrophenol
Outline: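 Screening used each α-amylase with an equimolar mixture of the peptidyl substrate and p-nitrophenyl-α-D-pentaoside. The read-out was the rate of p-nitrophenol formation compared with the chromogenic substrate alone. Each data point was triplicated and averaged.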

[2] = test system: Salivary alpha-amylase (Homo sapiens); experiment: Inhibition of human salivary alpha-amylase assessed as formation of p-nitrophenol
[3] = Competitive inhibition of rice alpha-glucosidase assessed as production of chromogenic p-Nitrphenol measured after 3 mins by HPLC and Michaelis-Menten equation; design: species or system Oryza sativa
Outline: (§1)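 The chromogenic substrate was p-nitrophenyl-α-D-glucopyranoside, with p-nitrophenol formation monitored. Ki was calculated from a Dixon plot. Each measurement was triplicated and averaged.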

Alpha-glucosidase = biological target: T2, Alpha-glucosidase; experiment: Competitive inhibition of Bacillus stearothermophilus alpha-glucosidase assessed as production of chromogenic p-Nitrphenol measured after 3 mins by HPLC and Michaelis-Menten equation; outline: as §1
[4] = substrate: O=[N+]([O-])c1ccc(O[C@H]2O[C@H](CO)[C@@H](O)[C@H](O)[C@H]2O)cc1; experiment: Activity at Bacillus stearothermophilus alpha-glucosidase assessed as production of chromogenic p-Nitrphenol measured after 3 mins by HPLC and Michaelis-Menten equation; details: Geobacillus stearothermophilus
Outline: (§2)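 Alpha-glucosidase from Bacillus stearothermophillus was incubated with the substrate. Km was obtained by Michaelis–Menten kinetics. Vmax, kcat and kcat/Km were reported alongside Km. Each value was measured in triplicate and averaged.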

[5] = substrate: CC(=O)Nc1ccc(O[C@H]2O[C@H](CO)[C@@H](O)[C@H](O)[C@H]2O)cc1; experiment: Activity at Bacillus stearothermophilus alpha-glucosidase assessed as production of chromogenic p-acetaminophenyl measured after 3 mins by HPLC Michaelis-Menten equation; details: Geobacillus stearothermophilus; outline: as §2
[6] = substrate: NC(=O)[C@H](Cc1ccc(O)cc1)NC(=O)[C@H](Cc1c[nH]c2ccccc12)NC(=O)CCC(=O)Nc1ccc(O[C@H]2O[C@H](CO)[C@@H](O)[C@H](O)[C@H]2O)cc1; experiment: Activity at Bacillus stearothermophilus alpha-glucosidase assessed as production of chromogenic Sp-WY measured after 3 mins by HPLC Michaelis-Menten equation; details: Geobacillus stearothermophilus; outline: as §2
[7] = substrate: O=[N+]([O-])c1ccc(O[C@H]2O[C@H](CO)[C@@H](O)[C@H](O)[C@H]2O)cc1; experiment: Ratio of Kcat to Km for Bacillus stearothermophilus alpha-glucosidase assessed as production of chromogenic p-Nitrphenol; details: Geobacillus stearothermophilus; outline: as §2
[8] = substrate: CC(=O)Nc1ccc(O[C@H]2O[C@H](CO)[C@@H](O)[C@H](O)[C@H]2O)cc1; experiment: Ratio of Kcat to Km for Bacillus stearothermophilus alpha-glucosidase assessed as production of chromogenic p-acetaminophenyl; details: Geobacillus stearothermophilus; outline: as §2
[9] = substrate: NC(=O)[C@H](Cc1ccc(O)cc1)NC(=O)[C@H](Cc1c[nH]c2ccccc12)NC(=O)CCC(=O)Nc1ccc(O[C@H]2O[C@H](CO)[C@@H](O)[C@H](O)[C@H]2O)cc1; experiment: Ratio of Kcat to Km for Bacillus stearothermophilus alpha-glucosidase assessed as production of chromogenic Sp-WY; details: Geobacillus stearothermophilus; outline: as §2

Row | Molecule | inhibition [1] | inhibition [2] | also measured
1 | NC(=O)[C@H](Cc1ccc(O)cc1)NC(=O)[C@H](Cc1ccc(O)cc1)NC(=O)CCC(=O)Nc1ccc(O[C@H]2O[C@H](CO)[C@@H](O[C@H]3O[C@H](CO)[C@@H](O[C@H]4O[C@H](CO)[C@@H](O[C@H]5O[C@H](CO)[C@@H](O[C@H]6O[C@H](CO)[C@@H](O)[C@H](O)[C@H]6O)[C@H](O)[C@H]5O)[C@H](O)[C@H]4O)[C@H](O)[C@H]3O)[C@H](O)[C@H]2O)cc1 | inactive | inactive | 
2 | C[C@H]1O[C@H](O[C@H]2[C@H](O)[C@@H](O)[C@@H](O[C@H]3[C@H](O)[C@@H](O)C(O)O[C@@H]3CO)O[C@@H]2CO)[C@H](O)[C@@H](O)[C@@H]1N[C@H]1C=C(CO)[C@@H](O)[C@H](O)[C@H]1O (stereo not given in full) [ACARBOSE] |  |  | Ki [3]: 4.2 µM
3 | NC(=O)[C@H](Cc1c[nH]c2ccccc12)NC(=O)[C@H](Cc1c[nH]c2ccccc12)NC(=O)CCC(=O)Nc1ccc(O[C@H]2O[C@H](CO)[C@@H](O[C@H]3O[C@H](CO)[C@@H](O[C@H]4O[C@H](CO)[C@@H](O[C@H]5O[C@H](CO)[C@@H](O[C@H]6O[C@H](CO)[C@@H](O)[C@H](O)[C@H]6O)[C@H](O)[C@H]5O)[C@H](O)[C@H]4O)[C@H](O)[C@H]3O)[C@H](O)[C@H]2O)cc1 | inactive | inactive | 
4 | NC(=O)[C@H](Cc1ccc(O)cc1)NC(=O)[C@H](Cc1c[nH]c2ccccc12)NC(=O)CCC(=O)Nc1ccc(O)cc1 |  |  | Ki (Alpha-glucosidase): 1400 µM
5 | NC(=O)[C@H](Cc1c[nH]c2ccccc12)NC(=O)[C@H](Cc1ccccc1)NC(=O)CCC(=O)Nc1ccc(O[C@H]2O[C@H](CO)[C@@H](O[C@H]3O[C@H](CO)[C@@H](O[C@H]4O[C@H](CO)[C@@H](O[C@H]5O[C@H](CO)[C@@H](O[C@H]6O[C@H](CO)[C@@H](O)[C@H](O)[C@H]6O)[C@H](O)[C@H]5O)[C@H](O)[C@H]4O)[C@H](O)[C@H]3O)[C@H](O)[C@H]2O)cc1 | inactive | inactive | 
6 | O=[N+]([O-])c1ccc(O[C@H]2O[C@H](CO)[C@@H](O[C@H]3O[C@H](CO)[C@@H](O[C@H]4O[C@H](CO)[C@@H](O[C@H]5O[C@H](CO)[C@@H](O[C@H]6O[C@H](CO)[C@@H](O)[C@H](O)[C@H]6O)[C@H](O)[C@H]5O)[C@H](O)[C@H]4O)[C@H](O)[C@H]3O)[C@H](O)[C@H]2O)cc1 | inactive | inactive | 
7 | NC(=O)[C@H](Cc1ccccc1)NC(=O)[C@H](Cc1c[nH]c2ccccc12)NC(=O)CCC(=O)Nc1ccc(O[C@H]2O[C@H](CO)[C@@H](O[C@H]3O[C@H](CO)[C@@H](O[C@H]4O[C@H](CO)[C@@H](O[C@H]5O[C@H](CO)[C@@H](O[C@H]6O[C@H](CO)[C@@H](O)[C@H](O)[C@H]6O)[C@H](O)[C@H]5O)[C@H](O)[C@H]4O)[C@H](O)[C@H]3O)[C@H](O)[C@H]2O)cc1 | inactive | inactive | 
8 | NC(=O)[C@H](Cc1ccc(O)cc1)NC(=O)[C@H](Cc1c[nH]c2ccccc12)NC(=O)CCC(=O)Nc1ccc(O[C@H]2O[C@H](CO)[C@@H](O[C@H]3O[C@H](CO)[C@@H](O[C@H]4O[C@H](CO)[C@@H](O[C@H]5O[C@H](CO)[C@@H](O[C@H]6O[C@H](CO)[C@@H](O)[C@H](O)[C@H]6O)[C@H](O)[C@H]5O)[C@H](O)[C@H]4O)[C@H](O)[C@H]3O)[C@H](O)[C@H]2O)cc1 | inactive | inactive | 
9 | NC(=O)[C@H](Cc1ccc(O)cc1)NC(=O)[C@H](Cc1ccccc1)NC(=O)CCC(=O)Nc1ccc(O[C@H]2O[C@H](CO)[C@@H](O[C@H]3O[C@H](CO)[C@@H](O[C@H]4O[C@H](CO)[C@@H](O[C@H]5O[C@H](CO)[C@@H](O[C@H]6O[C@H](CO)[C@@H](O)[C@H](O)[C@H]6O)[C@H](O)[C@H]5O)[C@H](O)[C@H]4O)[C@H](O)[C@H]3O)[C@H](O)[C@H]2O)cc1 | inactive | inactive | 
10 | NC(=O)[C@H](Cc1ccc(O)cc1)NC(=O)[C@H](Cc1c[nH]c2ccccc12)NC(=O)CCC(=O)Nc1ccc(O[C@@H]2O[C@H](CO)[C@@H](O)[C@H](O)[C@H]2O)cc1 |  |  | Ki (Alpha-glucosidase): 110 µM
11 | NC(=O)[C@H](Cc1c[nH]c2ccccc12)NC(=O)[C@H](Cc1ccc(O)cc1)NC(=O)CCC(=O)Nc1ccc(O[C@H]2O[C@H](CO)[C@@H](O[C@H]3O[C@H](CO)[C@@H](O[C@H]4O[C@H](CO)[C@@H](O[C@H]5O[C@H](CO)[C@@H](O[C@H]6O[C@H](CO)[C@@H](O)[C@H](O)[C@H]6O)[C@H](O)[C@H]5O)[C@H](O)[C@H]4O)[C@H](O)[C@H]3O)[C@H](O)[C@H]2O)cc1 | inactive | inactive | 
12 | NC(=O)[C@H](Cc1ccccc1)NC(=O)[C@H](Cc1ccccc1)NC(=O)CCC(=O)Nc1ccc(O[C@H]2O[C@H](CO)[C@@H](O[C@H]3O[C@H](CO)[C@@H](O[C@H]4O[C@H](CO)[C@@H](O[C@H]5O[C@H](CO)[C@@H](O[C@H]6O[C@H](CO)[C@@H](O)[C@H](O)[C@H]6O)[C@H](O)[C@H]5O)[C@H](O)[C@H]4O)[C@H](O)[C@H]3O)[C@H](O)[C@H]2O)cc1 | inactive | inactive | 
13 | NC(=O)[C@H](Cc1ccccc1)NC(=O)[C@H](Cc1ccc(O)cc1)NC(=O)CCC(=O)Nc1ccc(O[C@H]2O[C@H](CO)[C@@H](O[C@H]3O[C@H](CO)[C@@H](O[C@H]4O[C@H](CO)[C@@H](O[C@H]5O[C@H](CO)[C@@H](O[C@H]6O[C@H](CO)[C@@H](O)[C@H](O)[C@H]6O)[C@H](O)[C@H]5O)[C@H](O)[C@H]4O)[C@H](O)[C@H]3O)[C@H](O)[C@H]2O)cc1 | inactive | inactive | 
14 | B1 |  |  | Km [4]: 1200 µM; Vmax [4]: 0.019 µM/s; kcat [4]: 9.5 s⁻¹; Km [5]: 1900 µM; Vmax [5]: 0.0015 µM/s; kcat [5]: 0.76 s⁻¹; Km [6]: 13 µM; Vmax [6]: 0.00025 µM/s; kcat [6]: 0.13 s⁻¹; kcat/Km [7]: 7600 M⁻¹ s⁻¹; kcat/Km [8]: 400 M⁻¹ s⁻¹; kcat/Km [9]: 10000 M⁻¹ s⁻¹
